Experimental data pooled from the literature.
Each line is one published result; the experiments were not run side by side.
Sample: plasma
Route: oral

CCc1nc2c(C)cc(N3CCN(CC(=O)N4CC(O)C4)CC3)cn2c1N(C)c1nc(-c2ccc(F)cc2)c(C#N)s1 — AUC(0-inf) (human; 1000 mg; single dose, fed, healthy volunteers): 66000 ng·h/mL
CC(C)(O)c1ccccc1-c1ccc2[nH]c(/C=C/c3ccc(C(F)(F)F)cc3)nc2c1 — AUC(0-t) (male human; 225 mg; single dose, fasted, healthy volunteers): 27900 ng·h/mL
COc1ccc([C@@H]2CN(C(=O)[C@@H](O)CO)C[C@@]2(C)[C@@H](C)O)cc1OC1CN(c2ccc(C)cn2)C1 — AUC(0-t) (human; 10 mg; single dose, healthy volunteers): 2750 ng·h/mL
Cn1c(=O)oc2ccc(-c3ccc(C[C@@H](C#N)NC(=O)[C@@H]4CNCCCO4)cc3)cc21 — AUC (male human; 35 mg; single dose, healthy volunteers): 13.2 µM·h
CC(C)n1cc(C#N)c2cc(-n3cc(C(=O)O)cn3)ccc21 — AUC(0-inf) (human; 400 mg; single dose, fasted, healthy volunteers): 92000 ng·h/mL
CO[C@H]1CC[C@H](N2C(=O)CNc3ncc(-c4ccc(C(C)(C)O)nc4)nc32)CC1 — AUC(0-t) (human; 15 mg; multiple doses, patients): 383 ng·h/mL
COCCOc1cnc2ccn([C@H](C)c3nnc4c(F)cc(-c5cnn(C)c5)cn34)c(=O)c2c1 — AUC(0-t) (human; 400 mg; multiple doses, once daily, patients): 49600 ng·h/mL
CS(=O)(=O)CCC#N — AUC (human; 100 mg; multiple doses, once daily): 70300 ng·h/mL
COc1cc(C(=O)NC2CCN(C)CC2)c(F)cc1Nc1ncc(C(F)(F)F)c(Oc2cccc3c2C(=O)N(C)C3)n1 — AUC (human; 50 mg; multiple doses, once daily, steady state, patients): 4.89 µM·h
Cn1cc(-c2ccc(S(=O)(=O)[C@@H]3C[C@@H](C(=O)NC4(C#N)CC4)N(C(=O)C4(C(F)(F)F)CC4)C3)c(C(F)(F)F)c2)cn1 — AUC(0-inf) (human; 10 mg; single dose, fasted, healthy volunteers): 995 ng·h/mL
